Experimental data taken from ChEMBL document CHEMBL1142314, “alpha- and beta-substituted phosphonate analogs of LPA as autotaxin inhibitors” (Bioorg Med Chem, 2008).

Tests used:
[1] = target: Autotaxin (Homo sapiens) (UniProt Q13822); assay: Inhibition of autotaxin assessed as residual enzyme activity at 10 uM relative to control
Procedure, shortened: (§1)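 ATX activity measured with the compound present at 1 μM, 10 μM or 100 μM. Activity without compound served as the standard (100%), and results are reported as percent residual ATX activity.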

[2] = target: Autotaxin (Homo sapiens) (UniProt Q13822); assay: Inhibition of autotaxin assessed as residual enzyme activity at 1 uM relative to control; procedure, shortened: as §1
[3] = target: Autotaxin (Homo sapiens) (UniProt Q13822); assay: Inhibition of autotaxin assessed as residual enzyme activity at 100 uM relative to control; procedure, shortened: as §1

| Compound | Activity [1] [%] | Activity [2] [%] | Activity [3] [%] |
| --- | --- | --- | --- |
| CCCCCCCCCCCCCCCC(=O)N1CCCC1C(=O)CP(=O)(O)O (stereo not given) | 18 | 49 | 9 |
| CCCCCCCCCCCCCCCC(=O)N1CCCC1C(O)CP(=O)(O)O (stereo not given) | 43 | 83 | 16 |
| CCCCCCCCCCCCCCCC(=O)NCC(=O)CP(=O)(O)O | 95 | 79 | 76 |
| CCCCCCCCCCCCCCCC(=O)NCC(O)CP(=O)(O)O (stereo not given) | 88 | 88 | 56 |
| CCCCCCCCCCCCCCCC(=O)N[C@@H](C)C(=O)CP(=O)(O)O | 67 | 60 | 72 |
| CCCCCCCCCCCCCCCC(=O)N[C@@H](CC(C)C)C(=O)CP(=O)(O)O | 48 | 89 | 25 |
| CCCCCCCCCCCCCCCC(=O)N[C@@H](Cc1c[nH]c2ccccc12)C(=O)CP(=O)(O)O | 70 | 91 | 28 |
| CCCCCCCCCCCCCCCC(=O)N[C@@H](Cc1ccc(OCc2ncc(C)c(OC)c2C)cc1)C(F)CP(=O)(O)O (stereo not given in full) | 22 | 59 | 11 |
| CCCCCCCCCCCCCCCC(=O)N[C@@H](Cc1ccc(OCc2ncc(C)c(OC)c2C)cc1)C[C@@H](O)P(=O)(O)O | 70 | 71 | 53 |
| CCCCCCCCCCCCCCCC(=O)N[C@@H](Cc1ccc(OCc2ncc(C)c(OC)c2C)cc1)C[C@H](O)P(=O)(O)O | 68 | 73 | 87 |
| CCCCCCCCCCCCCCCC(=O)N[C@H](C(=O)CP(=O)(O)O)C(C)C | 77 | 109 | 24 |
| CCCCCCCCCCCCCCCC(=O)N[C@@H](C)C(O)CP(=O)(O)O (mixture of isomers) | 14 | 50 | 25 |
| CCCCCCCCCCCCCCCC(=O)N[C@@H](Cc1ccc(OCc2ncc(C)c(OC)c2C)cc1)CC(F)P(=O)(O)O (mixture of isomers) | 68 | 74 | 25 |
| CCCCCCCCCCCCCCCC(=O)N[C@@H](Cc1cn(Cc2ccccc2)c2ccccc12)C(O)CP(=O)(O)O (mixture of isomers) | 35 | 80 | 28 |
| CCCCCCCCCCCCCCCC(=O)N[C@@H](Cc1cn(Cc2ncc(C)c(OC)c2C)c2ccccc12)C(O)CP(=O)(O)O (mixture of isomers) | 28 | 64 | 13 |
| CCCCCCCCCCCCCCCC(=O)N[C@@H](C(C)C)C(O)CP(=O)(O)O (single isomer, unassigned; diastereomer a) | 57 | 115 | 13 |
| CCCCCCCCCCCCCCCC(=O)N[C@@H](CC(C)C)C(O)CP(=O)(O)O (single isomer, unassigned; diastereomer a) | 53 | 68 | 23 |
| CCCCCCCCCCCCCCCC(=O)N[C@@H](Cc1c[nH]c2ccccc12)C(O)CP(=O)(O)O (single isomer, unassigned; diastereomer a) | 51 | 88 | 25 |
| CCCCCCCCCCCCCCCC(=O)N[C@@H](Cc1ccccc1)C(O)CP(=O)(O)O (single isomer, unassigned; diastereomer a) | 70 | 88 | 70 |
| CCCCCCCCCCCCCCCC(=O)N[C@@H](CC(C)C)C(O)CP(=O)(O)O (single isomer, unassigned; diastereomer b) | 64 | 93 | 52 |
| CCCCCCCCCCCCCCCC(=O)N[C@@H](COCc1ccccc1)C(O)CP(=O)(O)O (single isomer, unassigned; diastereomer b) | 46 | 78 | 61 |
| CCCCCCCCCCCCCCCC(=O)N[C@@H](C(C)C)C(O)CP(=O)(O)O (stereo in doubt; 32) | 78 | 72 | 23 |
| CCCCCCCCCCCCCCCC(=O)N[C@@H](Cc1ccccc1)C(O)CP(=O)(O)O (stereo in doubt; 37) | 99 | 92 | 67 |
| CCCCCCCCCCCCCCCC(=O)N[C@@H](Cc1c[nH]c2ccccc12)C(O)CP(=O)(O)O (stereo in doubt; 42) | 75 | 93 | 26 |
| CCCCCCCCCCCCCCCC(=O)N[C@@H](COCc1ccccc1)C(O)CP(=O)(O)O (stereo in doubt; 45) | 41 | 83 | 19 |
